Source: PubChem BioAssay AID623986 (Vanderbilt High Throughput Screening Facility, 2012)
Active and inactive are the calls of the source. The rule behind the calls is not given here.

Target: Potassium voltage-gated channel subfamily KQT member 4 (Homo sapiens) (UniProt P56696)
Test: Kv7.4 channel modulation by thallium flux, dose response, selectivity assay for GIRK activator project, cell-based, human, concentration-response (AID 623986)
How it was run: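 material = T-REx-293 cells stably expressing human Kv7.4 potassium channel | read-out basis = baseline-corrected slope, % of vehicle | control set = XE-991-blocked wells as baseline, vehicle wells as reference | repeats = triplicate wells, four-parameter logistic concentration-response fits | measured by = FluoZin-2 thallium flux fluorescence | incubation = 4 min compound pretreatment before thallium stimulus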

Sequence of Potassium voltage-gated channel subfamily KQT member 4 (Homo sapiens) (P56696 whole entry, looked up): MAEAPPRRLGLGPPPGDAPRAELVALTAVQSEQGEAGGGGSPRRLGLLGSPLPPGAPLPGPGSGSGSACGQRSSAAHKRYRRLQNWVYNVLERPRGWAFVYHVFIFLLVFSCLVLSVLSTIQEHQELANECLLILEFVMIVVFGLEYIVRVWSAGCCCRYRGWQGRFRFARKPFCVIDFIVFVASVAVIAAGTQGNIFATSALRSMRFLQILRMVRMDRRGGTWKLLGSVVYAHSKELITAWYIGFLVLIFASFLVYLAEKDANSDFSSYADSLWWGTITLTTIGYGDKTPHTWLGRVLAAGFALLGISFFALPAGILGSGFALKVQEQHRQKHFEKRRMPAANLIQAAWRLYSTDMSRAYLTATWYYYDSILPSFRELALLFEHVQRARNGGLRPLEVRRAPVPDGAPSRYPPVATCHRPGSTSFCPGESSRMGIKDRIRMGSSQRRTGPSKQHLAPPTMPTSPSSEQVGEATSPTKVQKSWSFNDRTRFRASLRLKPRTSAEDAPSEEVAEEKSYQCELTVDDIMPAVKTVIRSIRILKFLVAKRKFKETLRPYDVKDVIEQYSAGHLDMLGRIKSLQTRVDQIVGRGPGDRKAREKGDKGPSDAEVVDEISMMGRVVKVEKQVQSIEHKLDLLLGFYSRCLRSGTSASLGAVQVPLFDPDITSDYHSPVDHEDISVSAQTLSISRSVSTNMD

How did the outcome turn out when `Cc1cc(NC(=O)Nc2ccc(F)c(F)c2)n(-c2ccccc2)n1` was run?
The outcome was “inactive”.
